{"source": "ChEMBL document CHEMBL3272021", "about": "“Quaternary pilocarpine derivatives as potential acetylcholine antagonists. 2. Alterations in the lactone and imidazole moieties” (J Med Chem, 1976)", "key": {"[1]": {"tested_on": "Ileum", "assay": "Inhibition of acetylcholine-induced contraction in guinea pig ileum at 0.03 ug/ml", "conditions": "Cavia porcellus, read-out: INH"}, "[2]": {"tested_on": "Mus musculus", "assay": "Antidotal activity in ip dosed male mouse assessed as inhibition of tetraethylpyrophosphate-induced intoxication drug administered 5 mins prior to subcutaneously administration of 3 X LD50 of TEPP in presence of 25 mg/kg atropine sulfate", "type": "functional, organism-based", "parameters": "dose 25 mg/kg", "conditions": "at 25 mg/kg", "how_it_was_run": "(§1)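 Male mice, 20 g body weight. Compound was dissolved in saline or propylene glycol and given ip at the maximal dose (up to 100 mg/kg) that caused no observable symptoms alongside atropine sulfate (25 mg/kg), per preliminary groups of four mice. It was co-injected with atropine 5 min before sc 3 × LD50 TEPP. Surviving mice were scored from two experiments of five animals each.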"}, "[3]": {"tested_on": "Ileum", "assay": "Inhibition of acetylcholine-induced contraction in guinea pig ileum at 0.1 ug/ml", "type": "functional", "conditions": "Cavia porcellus", "how_it_was_run": "(§2)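 Terminal guinea pig ileum segment in a 5-ml organ bath of Tyrode solution at 35°, with isometric kymograph recording. Control contractions were elicited with 0.1 μg AcCh. Compound was added, and AcCh followed 1 min later without washing. The value is percent reduction of the control AcCh response, averaged over two separate assays. Concentrations are final per ml of bath fluid.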"}, "[4]": {"tested_on": "Ileum", "assay": "Toxicity in guinea pig ileum assessed as spasmogenic activity relative to 0.6 ug/ml pilocarpine", "type": "tissue-based, Cavia porcellus", "conditions": "ex_vivo", "how_it_was_run": "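Guinea pig terminal ileum in a 5-ml Tyrode bath at 35°, with isometric kymograph recording at 16× magnification. Contact time was 30 sec with a 2-min cycle. Reference contractions used pilocarpine (0.6 μg). Compounds were applied at several concentrations, and potency relative to pilocarpine was calculated from contraction heights.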"}, "[5]": {"tested_on": "Ileum", "assay": "Toxicity in guinea pig ileum assessed as spasmogenic activity treated 1 min after addition of 10 ng/ml muscarinic acetylcholine receptor antagonist atropine sulphate", "type": "tissue-based, Cavia porcellus"}, "[6]": {"tested_on": "Mus musculus", "assay": "Antidotal activity in male mouse assessed as inhibition of tetraethylpyrophosphate-induced intoxication at 25 mg/kg, ip drug administered 5 mins prior to subcutaneously administration of 3 X LD50 of TEPP in presence of 25 mg/kg atropine sulfate", "type": "functional, organism-based", "how_it_was_run": "as §1"}, "[7]": {"tested_on": "Ileum", "assay": "Inhibition of acetylcholine-induced contraction in guinea pig ileum at 1 ug/ml", "type": "functional", "conditions": "Cavia porcellus", "how_it_was_run": "as §2"}, "[8]": {"tested_on": "Ileum", "assay": "Inhibition of acetylcholine-induced contraction in guinea pig ileum at 10 ug/ml", "type": "functional, Cavia porcellus", "conditions": "for inhibition at 10 µg/mL: Cavia porcellus, Ileum", "how_it_was_run": "as §2"}, "[9]": {"tested_on": "Mus musculus", "assay": "Antidotal activity in male mouse assessed as inhibition of tetraethylpyrophosphate-induced intoxication at 100 mg/kg, ip drug administered 5 mins prior to subcutaneously administration of 3 X LD50 of TEPP in presence of 25 mg/kg atropine sulfate", "type": "functional, organism-based", "how_it_was_run": "as §1"}, "[10]": {"tested_on": "Mus musculus", "assay": "Antidotal activity in male mouse assessed as inhibition of tetraethylpyrophosphate-induced intoxication at 50 mg/kg, ip drug administered 5 mins prior to subcutaneously administration of 3 X LD50 of TEPP in presence of 25 mg/kg atropine sulfate", "type": "functional, organism-based", "how_it_was_run": "as §1"}, "[11]": {"tested_on": "Ileum", "assay": "Inhibition of acetylcholine-induced contraction in guinea pig ileum at 2 ug/ml", "type": "functional", "conditions": "Cavia porcellus", "how_it_was_run": "as §2"}, "[12]": {"tested_on": "Ileum", "assay": "Inhibition of acetylcholine-induced contraction in guinea pig ileum at 0.4 ug/ml", "type": "functional", "conditions": "Cavia porcellus", "how_it_was_run": "as §2"}, "[13]": {"tested_on": "Ileum", "assay": "Toxicity in guinea pig ileum assessed as spasmogenic activity at 0.6 ug/ml", "type": "tissue-based, Cavia porcellus"}}, "note": "Structures can show the parent of a compound that is named as a salt. Activity calls are given as the source filed them. The calls are words filed in the database; no cut-off is given here.", "data": [{"smiles": "CN1[C@@H]2CC[C@H]1C[C@@H](OC(=O)C(CO)c1ccccc1)C2", "note": "(stereo not given in full) [ATROPINE SULFATE]", "values": [{"measurement": "inhibition at 0.03 µg/mL", "setting": "[1]", "result": 100, "unit": "%"}, {"measurement": "inhibition", "setting": "[2]", "result": "inactive"}]}, {"smiles": "CCC(C(=O)NO)C(CO)Cc1c[n+](CC(=O)c2ccc([N+](=O)[O-])cc2)cn1C.[Br-]", "note": "(stereo not given)", "values": [{"measurement": "inhibition at 0.1 µg/mL", "setting": "[3]", "result": 0, "unit": "%"}, {"measurement": "inhibition", "setting": "[2]", "result": "inactive"}, {"measurement": "fold change (FC)", "setting": "[4]", "result": 0.1}, {"measurement": "Activity", "setting": "[5]", "result": "Non-toxic"}]}, {"smiles": "CCC1C(=O)OCC1Cc1c[n+](C/C(=N\\O)c2ccc(-c3ccccc3)cc2)cn1C", "note": "(stereo not given) [listing 1 of 2 here]", "values": [{"measurement": "inhibition", "setting": "[2]", "result": "inactive"}]}, {"smiles": "CCC1C(=O)OCC1Cc1c[n+](C/C(=N\\O)c2ccc(Br)cc2)cn1C", "note": "(stereo not given)", "values": [{"measurement": "inhibition", "setting": "[2]", "result": "inactive"}, {"measurement": "inhibition", "setting": "[6]", "result": "Active"}]}, {"smiles": "CCC1C(=O)OCC1Cc1c[n+](CC(=O)c2ccc([N+](=O)[O-])cc2)cn1C.[Br-]", "note": "(stereo not given)", "values": [{"measurement": "inhibition at 1 µg/mL", "setting": "[7]", "result": 0, "unit": "%"}, {"measurement": "inhibition", "setting": "[2]", "result": "inactive"}, {"measurement": "fold change (FC)", "setting": "[4]", "result": 0.01}]}, {"smiles": "CCC(C(=O)NO)C(CO)Cc1c[n+](CC)cn1C", "note": "(stereo not given)", "values": [{"measurement": "inhibition at 10 µg/mL", "setting": "[8]", "result": 55, "unit": "%"}]}, {"smiles": "CCC(C(=O)NO)C(CO)Cc1c[n+](Cc2ccc(Cl)c(Cl)c2)cn1C", "note": "(stereo not given)", "values": [{"measurement": "inhibition at 10 µg/mL", "setting": "[8]", "result": 25, "unit": "%"}, {"measurement": "inhibition", "setting": "[9]", "result": "Active"}]}, {"smiles": "CCC1C(=O)OCC1Cc1c[n+](CC(=O)c2ccc(Br)cc2)cn1C", "note": "(stereo not given)", "values": [{"measurement": "inhibition at 10 µg/mL", "setting": "[8]", "result": 90, "unit": "%"}, {"measurement": "inhibition", "setting": "[9]", "result": "inactive"}]}, {"smiles": "CCC1C(=O)OCC1Cc1c[n+](CCOC(C)=O)cn1C.[Br-]", "note": "(stereo not given)", "values": [{"measurement": "inhibition at 0.1 µg/mL", "setting": "[3]", "result": 0, "unit": "%"}, {"measurement": "inhibition", "setting": "[9]", "result": "inactive"}, {"measurement": "fold change (FC)", "setting": "[4]", "result": 0.1}, {"measurement": "Activity", "setting": "[5]", "result": "Non-toxic"}]}, {"smiles": "CCC1C(=O)OCC1Cc1c[n+](C/C(=N\\O)c2ccccc2)cn1C", "note": "(stereo not given)", "values": [{"measurement": "inhibition at 10 µg/mL", "setting": "[8]", "result": 30, "unit": "%"}, {"measurement": "inhibition", "setting": "[10]", "result": "Active"}]}, {"smiles": "CCC1C(=O)OCC1Cc1c[n+](C/C(=N\\O)c2ccc(-c3ccccc3)cc2)cn1C", "note": "(stereo not given) [listing 2 of 2 here]", "values": [{"measurement": "inhibition at 10 µg/mL", "setting": "[8]", "result": 100, "unit": "%"}]}, {"smiles": "CCC(C(=O)NO)C(CO)Cc1c[n+](C/C(=N\\O)c2ccc([N+](=O)[O-])cc2)cn1C.[Br-]", "note": "(stereo not given)", "values": [{"measurement": "inhibition at 2 µg/mL", "setting": "[11]", "result": 0, "unit": "%"}, {"measurement": "fold change (FC)", "setting": "[4]", "result": 0.01}, {"measurement": "Activity", "setting": "[5]", "result": "Non-toxic"}]}, {"smiles": "CCC(C(=O)NO)C(CO)Cc1c[n+](C/C(=N\\O)c2ccc(-c3ccccc3)cc2)cn1C", "note": "(stereo not given)", "values": [{"measurement": "inhibition at 10 µg/mL", "setting": "[8]", "result": 53, "unit": "%"}]}, {"smiles": "CCC1C(=O)OCC1Cc1c[n+](CCO)cn1C.[Br-]", "note": "(stereo not given)", "values": [{"measurement": "inhibition at 0.1 µg/mL", "setting": "[3]", "result": 0, "unit": "%"}, {"measurement": "inhibition", "setting": "[2]", "result": "inactive"}, {"measurement": "fold change (FC)", "setting": "[4]", "result": 0.1}, {"measurement": "Activity", "setting": "[5]", "result": "Non-toxic"}]}, {"smiles": "CCC1C(=O)OCC1Cc1c[n+](CCCO)cn1C.[Br-]", "note": "(stereo not given)", "values": [{"measurement": "inhibition at 0.4 µg/mL", "setting": "[12]", "result": 0, "unit": "%"}, {"measurement": "fold change (FC)", "setting": "[4]", "result": 0.05}, {"measurement": "Activity", "setting": "[5]", "result": "Non-toxic"}]}, {"smiles": "CCC1C(=O)OCC1Cc1c[n+](C/C(=N\\O)c2ccc(Br)cc2)cn1C.[Br-]", "note": "(stereo not given)", "values": [{"measurement": "inhibition (INH)", "setting": "[8]", "result": 100, "unit": "%"}]}, {"smiles": "CCC1C(=O)OCC1Cc1c[n+](CC(=O)c2ccc(-c3ccccc3)cc2)cn1C", "note": "(stereo not given)", "values": [{"measurement": "inhibition at 10 µg/mL", "setting": "[8]", "result": 100, "unit": "%"}, {"measurement": "inhibition", "setting": "[2]", "result": "inactive"}]}, {"smiles": "CCC(C(=O)NO)C(CO)Cc1c[n+](CC(=O)c2ccc(Br)cc2)cn1C", "note": "(stereo not given)", "values": [{"measurement": "inhibition at 10 µg/mL", "setting": "[8]", "result": 80, "unit": "%"}, {"measurement": "inhibition", "setting": "[2]", "result": "inactive"}]}, {"smiles": "CCC1C(=O)OCC1Cc1c[n+](C/C(=N\\O)c2ccc(-c3ccccc3)cc2)cn1C.[Cl-]", "note": "(stereo not given)", "values": [{"measurement": "inhibition (INH)", "setting": "[8]", "result": 80, "unit": "%"}]}, {"smiles": "CCC(C(=O)NO)C(CO)Cc1c[n+](Cc2ccc(C)cc2)cn1C", "note": "(stereo not given)", "values": [{"measurement": "inhibition at 10 µg/mL", "setting": "[8]", "result": 55, "unit": "%"}, {"measurement": "inhibition", "setting": "[9]", "result": "Active"}]}, {"smiles": "CC[C@@H]1C(=O)OC[C@@H]1Cc1cncn1C", "note": "[PILOCARPINE]", "values": [{"measurement": "Activity", "setting": "[13]", "result": "Toxic"}]}, {"smiles": "CCC(C(=O)NO)C(CO)Cc1c[n+](C/C(=N\\O)c2ccc(Br)cc2)cn1C", "note": "(stereo not given)", "values": [{"measurement": "inhibition at 10 µg/mL", "setting": "[8]", "result": 55, "unit": "%"}]}, {"smiles": "CCC1C(=O)OCC1Cc1c[n+](C/C(=N\\O)c2ccc(Br)cc2)cn1C.[Cl-]", "note": "(stereo not given)", "values": [{"measurement": "inhibition (INH)", "setting": "[8]", "result": 50, "unit": "%"}]}, {"smiles": "CCC1C(=O)OCC1Cc1c[n+](C/C(=N/O)c2ccc([N+](=O)[O-])cc2)cn1C", "note": "(stereo not given)", "values": [{"measurement": "inhibition at 10 µg/mL", "setting": "[8]", "result": 90, "unit": "%"}, {"measurement": "inhibition", "setting": "[2]", "result": "inactive"}]}, {"smiles": "CCC(C(=O)NO)C(CO)Cc1c[n+](Cc2ccc(Br)cc2)cn1C", "note": "(stereo not given)", "values": [{"measurement": "inhibition at 10 µg/mL", "setting": "[8]", "result": 95, "unit": "%"}, {"measurement": "inhibition", "setting": "[9]", "result": "Active"}]}, {"smiles": "CCC1C(=O)OCC1Cc1c[n+](CCCOC(C)=O)cn1C.[Br-]", "note": "(stereo not given)", "values": [{"measurement": "inhibition at 0.4 µg/mL", "setting": "[12]", "result": 0, "unit": "%"}, {"measurement": "fold change (FC)", "setting": "[4]", "result": 0.05}, {"measurement": "Activity", "setting": "[5]", "result": "Non-toxic"}]}, {"smiles": "CC[C@H]1C(=O)OC[C@@H]1Cc1cncn1C", "values": [{"measurement": "fold change (FC)", "setting": "[4]", "result": 0.02}, {"measurement": "Activity", "setting": "[5]", "result": "Non-toxic"}]}]}
